# Test results as given in ChEMBL document CHEMBL1287654, “Anticancer activity of N-bis(trifluoromethyl)alkyl-N'-(polychlorophenyl) and N'-(1,2,4-triazolyl) ureas” (2010).
# Legend:
# Format in all cases: functional
# SF-268 [1] = experiment: Growth inhibition of human SF268 cells assessed as cell growth at 100 uM after 48 hrs by sulforhodamine B assay relative to control; settings: SF-268, 48 h, read-out: Activity
# Summary of the method: (§1)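 One-dose pre-test on MCF7, NCI-H460 and SF-268. Cells were inoculated and pre-incubated on a microtiter plate, then given a single 10^-4 M dose and incubated 48 h. Growth was read spectrophotometrically and expressed as percent of untreated control cells; negative values indicate cell kill.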
# NCI-H460 = experiment: Growth inhibition of human NCI-H460 cells assessed as cell growth at 100 uM after 48 hrs by sulforhodamine B assay relative to control; settings: NCI-H460, 48 h, read-out: Activity; summary of the method: as §1
# MCF7 [2] = experiment: Growth inhibition of human MCF7 cells assessed as cell growth at 100 uM after 48 hrs by sulforhodamine B assay relative to control; settings: MCF7, 48 h, read-out: Activity; summary of the method: as §1
# [3] = Growth inhibition of human prostate cancer cell after 48 hrs by sulforhodamine B assay; settings: Cancer cell lines
# Summary of the method: (§2)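 Subpanel median growth inhibitory concentration: the average sensitivity of each tumor-type subpanel of the NCI 60-cell-line panel, derived from per-cell-line GI50 values. GI50 values came from a five log dose range and are expressed as log molar concentration for 50% net growth inhibition.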
# NCI/ADR-RES = experiment: Growth inhibition of human NCI/ADR-RES cells after 48 hrs by sulforhodamine B assay
# Summary of the method: (§3)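 NCI 60-cell-line main test over a five-log dose range. GI50 is the molar concentration giving half-growth inhibition, reported as log molar. Subpanel values are median GI50 across that subpanel's lines. Where 50% inhibition was not reached within the tested interval, the highest tested concentration was used.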
# [4] = Growth inhibition of human non-small lung cancer cell after 48 hrs by sulforhodamine B assay; settings: Cancer cell lines; summary of the method: as §2
# [5] = Growth inhibition of human colon cancer cell after 48 hrs by sulforhodamine B assay; settings: Cancer cell lines; summary of the method: as §2
# HCT-15 = experiment: Growth inhibition of human HCT15 cells after 48 hrs by sulforhodamine B assay; settings: HCT-15, 48 h; summary of the method: as §3
# [6] = Growth inhibition of human renal cancer cell after 48 hrs by sulforhodamine B assay; settings: Cancer cell lines; summary of the method: as §2
# [7] = Growth inhibition of human CNS cancer cell after 48 hrs by sulforhodamine B assay; settings: Cancer cell lines; summary of the method: as §3
# HOP-62 = experiment: Growth inhibition of human HOP62 cells after 48 hrs by sulforhodamine B assay; settings: HOP-62, 48 h; summary of the method: as §3
# A498 = experiment: Growth inhibition of human A498 cells after 48 hrs by sulforhodamine B assay; settings: A498, 48 h; summary of the method: as §3
# UACC-62 = experiment: Growth inhibition of human UACC62 cells after 48 hrs by sulforhodamine B assay; settings: UACC-62, 48 h
# Summary of the method: (§4)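 NCI 60-cell-line main screen across nine tumor types, with five log dose range per compound. GI50 is the molar concentration giving half growth inhibition, reported as the log of the molar concentration that inhibits 50% net cell growth.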
# BT-549 = experiment: Growth inhibition of human BT549 cells after 48 hrs by sulforhodamine B assay; settings: BT-549, 48 h; summary of the method: as §3
# [8] = Growth inhibition of human leukemia cell after 48 hrs by sulforhodamine B assay; summary of the method: as §2
# [9] = Growth inhibition of human ovarian cancer cell after 48 hrs by sulforhodamine B assay; settings: Cancer cell lines; summary of the method: as §2
# [10] = Growth inhibition of human breast cancer cell after 48 hrs by sulforhodamine B assay; settings: Cancer cell lines; summary of the method: as §2
# [11] = Growth inhibition of human melanoma cell after 48 hrs by sulforhodamine B assay; summary of the method: as §2
# NCI-H226 = experiment: Growth inhibition of human NCI-H226 cells after 48 hrs by sulforhodamine B assay; settings: NCI-H226, 48 h; summary of the method: as §3
# A549 = experiment: Growth inhibition of human A549 cells after 48 hrs by sulforhodamine B assay; settings: A549, 48 h; summary of the method: as §3
# 786-0 = experiment: Growth inhibition of human 786-0 cells after 48 hrs by sulforhodamine B assay; settings: 786-0, 48 h; summary of the method: as §3
# UACC-257 = experiment: Growth inhibition of human UACC257 cells after 48 hrs by sulforhodamine B assay; settings: UACC-257, 48 h; summary of the method: as §4
# MCF7 [12] = experiment: Growth inhibition of human MCF7 cells after 48 hrs by sulforhodamine B assay; settings: MCF7, 48 h; summary of the method: as §3
# SK-MEL-2 = experiment: Growth inhibition of human SK-MEL-2 cells after 48 hrs by sulforhodamine B assay; settings: SK-MEL-2, 48 h; summary of the method: as §3
# MDA-MB-435 = experiment: Growth inhibition of human MDA-MB-435 cells after 48 hrs by sulforhodamine B assay; settings: MDA-MB-435, 48 h; summary of the method: as §3
# SNB-75 = experiment: Growth inhibition of human SNB75 cells after 48 hrs by sulforhodamine B assay; settings: SNB-75, 48 h; summary of the method: as §4
# OVCAR-3 = experiment: Growth inhibition of human OVCAR-3 cells after 48 hrs by sulforhodamine B assay; settings: OVCAR-3, 48 h; summary of the method: as §3
# SF-268 [13] = experiment: Growth inhibition of human SF268 cells after 48 hrs by sulforhodamine B assay; settings: SF-268, 48 h; summary of the method: as §3
# SN12C = experiment: Growth inhibition of human SN12C cells after 48 hrs by sulforhodamine B assay; summary of the method: as §4
# COLO 205 = experiment: Growth inhibition of human COLO205 cells after 48 hrs by sulforhodamine B assay; settings: COLO 205, 48 h; summary of the method: as §3
# SF-539 = experiment: Growth inhibition of human SF539 cells after 48 hrs by sulforhodamine B assay; settings: SF-539, 48 h; summary of the method: as §3
structure (smiles),measurement,setting,value
CC(NC(=O)Nc1nnc[nH]1)(C(F)(F)F)C(F)(F)F,growth at 100 µM,SF-268 [1],111%
same,growth at 100 µM,NCI-H460,111%
same,growth at 100 µM,MCF7 [2],98%
CC(NC(=O)Nn1cnnc1)(C(F)(F)F)C(F)(F)F,growth at 100 µM,SF-268 [1],105%
same,growth at 100 µM,NCI-H460,94%
same,growth at 100 µM,MCF7 [2],81%
CCC(NC(=O)Nc1nnc[nH]1)(C(F)(F)F)C(F)(F)F,growth at 100 µM,SF-268 [1],102%
same,growth at 100 µM,NCI-H460,86%
same,growth at 100 µM,MCF7 [2],102%
CCC(NC(=O)Nn1cnnc1)(C(F)(F)F)C(F)(F)F,growth at 100 µM,SF-268 [1],105%
same,growth at 100 µM,NCI-H460,94%
same,growth at 100 µM,MCF7 [2],84%
CC(NC(=O)Nc1c(Cl)cccc1Cl)(C(F)(F)F)C(F)(F)F,growth at 100 µM,SF-268 [1],84%
same,growth at 100 µM,NCI-H460,85%
same,growth at 100 µM,MCF7 [2],82%
CC(NC(=O)Nc1c(Cl)cc(Cl)cc1Cl)(C(F)(F)F)C(F)(F)F,growth at 100 µM,SF-268 [1],96%
same,growth at 100 µM,NCI-H460,103%
same,growth at 100 µM,MCF7 [2],89%
CCC(NC(=O)Nc1c(Cl)cccc1Cl)(C(F)(F)F)C(F)(F)F,growth at 100 µM,SF-268 [1],101%
same,growth at 100 µM,NCI-H460,79%
same,growth at 100 µM,MCF7 [2],75%
CCC(NC(=O)Nc1c(Cl)cc(Cl)cc1Cl)(C(F)(F)F)C(F)(F)F,growth at 100 µM,SF-268 [1],98%
same,growth at 100 µM,NCI-H460,81%
same,growth at 100 µM,MCF7 [2],88%
CC(NC(=O)Nc1nc2ccccc2s1)(C(F)(F)F)C(F)(F)F,GI50,[3],56.2 µM
same,GI50,NCI/ADR-RES,> 100 µM
same,GI50,[4],33.9 µM
same,GI50,[5],42.7 µM
same,GI50,HCT-15,> 100 µM
same,GI50,[6],28.2 µM
same,GI50,[7],25.7 µM
same,GI50,HOP-62,31.6 µM
same,GI50,A498,100 µM
same,GI50,UACC-62,> 100 µM
same,GI50,BT-549,> 100 µM
same,GI50,[8],21.9 µM
same,GI50,[9],39.8 µM
same,GI50,[10],50.1 µM
same,GI50,[11],42.7 µM
CCC(NC(=O)Nc1nc2ccccc2s1)(C(F)(F)F)C(F)(F)F,GI50,NCI-H226,15.8 µM
same,GI50,A549,15.8 µM
same,GI50,[3],18.2 µM
same,GI50,786-0,20 µM
same,GI50,[4],18.6 µM
same,GI50,[5],18.6 µM
same,GI50,[6],15.1 µM
same,GI50,[7],11.7 µM
same,GI50,UACC-257,20 µM
same,GI50,MCF7 [12],15.8 µM
same,GI50,[8],22.9 µM
same,GI50,SK-MEL-2,15.8 µM
same,GI50,MDA-MB-435,20 µM
same,GI50,[9],17.8 µM
same,GI50,[10],18.2 µM
same,GI50,[11],17.4 µM
O=c1[nH]cc(F)c(=O)[nH]1 [FLUOROURACIL],GI50,SNB-75,79.4 µM
same,GI50,[3],0.912 µM
same,GI50,NCI/ADR-RES,0.316 µM
same,GI50,[4],2 µM
same,GI50,OVCAR-3,0.0158 µM
same,GI50,SF-268 [13],1.58 µM
same,GI50,[5],0.186 µM
same,GI50,SN12C,0.501 µM
same,GI50,[6],0.575 µM
same,GI50,[7],1.35 µM
same,GI50,COLO 205,0.158 µM
same,GI50,HOP-62,0.398 µM
same,GI50,A498,0.398 µM
same,GI50,MCF7 [12],0.0794 µM
same,GI50,[8],0.562 µM
same,GI50,SF-539,0.0631 µM
same,GI50,[9],1.82 µM
same,GI50,[10],1.38 µM
same,GI50,[11],0.933 µM
